From the RNAGym collection of RNA variant scans (doi:10.1038/s41586-018-0170-7)

B1: tRNA (parent)
chain: GUUCCGUUGGCGUAAUGGUAACGCGUCUCCCUCCUAAGGAGAAGACUGCGGGUUCGAGUCCCGUACGGAACG

Variants of: B1
Assay: yeast fitness, log relative to wild type (ln ratio); higher = fitter; tRNA-Arg(CCU), competitive growth, 37 C, 1 M NaCl
In short: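 In BY4742 missing the chromosomal gene, a combinatorial tRNA-Arg(CCU) variant library was maintained on a HIS3 centromeric plasmid. Selection ran ~6.5 generations (~26.5 h) in SC-HIS 1M NaCl at 37 °C, following 4 generations in SC-HIS at 30 °C, with three outputs per input and variant counts by 125 bp paired-end Illumina sequencing. Fitness is the natural log of a genotype's generations relative to the wild type's, with generations taken as inverse-variance-weighted, OD-scaled log2 output/input frequency.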

Variant | yeast fitness (ln)
AUUCCGUUGGCGUAAUGGUAACGCGUCUCCCUCCUAAGGAGAAGAUUGCGGGUUCGAGUCCCGUACGGGGCG [G1A C46U A69G A70G] | -0.127
GGUCCUUUGGCGUAAUGGUAACGCGUCUCCCUCCUAAGGAGACGACUGCGGGUUCGAGUCCCGUAAGGGGUG [U2G G6U A43C C66A A69G A70G C71U] | -0.315
ACUCCUUUGGCGUAAUGGUAACGCGUCUCCCUCCUAAGGAGACGAUUGCGGGUUCGAGUCCCGUAAGGAAUG [G1A U2C G6U A43C C46U C66A C71U] | -0.3
GCUCCUUUGGCGUAAUGGUAACGCGUUUCCCUCCUAAGGAGAAGAUUGCGGGUUCGAGUCCCGUAUGGAUUG [U2C G6U C27U C46U C66U A70U C71U] | -0.335
AUUCCAUUGGCGUAAUGGUAACGCGUUUCCCUCCUAAGGAGACGAUUGCGGGUUCGAGUCCCGUAUGGAUUG [G1A G6A C27U A43C C46U C66U A70U C71U] | -0.413
ACUCCUUUGGCGUAAUGGUAACGCGUCUCCCUCCUAAGGAGACGACUGCGGGUUCGAGUCCCGUACGGGGUG [G1A U2C G6U A43C A69G A70G C71U] | -0.268
GGUCCUUUGGCGUAAUGGUAACGCGUUUCCCUCCUAAGGAGACGACUGCGGGUUCGAGUCCCGUAUGGAAUG [U2G G6U C27U A43C C66U C71U] | -0.381
AGUCCGUUGGCGUAAUGGUAACGCGUCUCCCUCCUAAGGAGACGACUGCGGGUUCGAGUCCCGUACGGGGCG [G1A U2G A43C A69G A70G] | -0.172
ACUCCGUUGGCGUAAUGGUAACGCGUUUCCCUCCUAAGGAGACGAUUGCGGGUUCGAGUCCCGUAUGGGGUG [G1A U2C C27U A43C C46U C66U A69G A70G C71U] | -0.2
ACUCCUUUGGCGUAAUGGUAACGCGUCUCCCUCCUAAGGAGAAGACUGCGGGUUCGAGUCCCGUAAGGAUCG [G1A U2C G6U C66A A70U] | -0.234
GUUCCUUUGGCGUAAUGGUAACGCGUUUCCCUCCUAAGGAGACGACUGCGGGUUCGAGUCCCGUAUGGGUCG [G6U C27U A43C C66U A69G A70U] | -0.349
GGUCCAUUGGCGUAAUGGUAACGCGUUUCCCUCCUAAGGAGACGAUUGCGGGUUCGAGUCCCGUACGGAGCG [U2G G6A C27U A43C C46U A70G] | -0.145
AGUCCGUUGGCGUAAUGGUAACGCGUCUCCCUCCUAAGGAGAAGAUUGCGGGUUCGAGUCCCGUACGGGGUG [G1A U2G C46U A69G A70G C71U] | -0.457
GUUCCGUUGGCGUAAUGGUAACGCGUCUCCCUCCUAAGGAGACGAUUGCGGGUUCGAGUCCCGUAUGGGAUG [A43C C46U C66U A69G C71U] | -0.273
GUUCCAUUGGCGUAAUGGUAACGCGUCUCCCUCCUAAGGAGAAGAUUGCGGGUUCGAGUCCCGUACGGGGCG [G6A C46U A69G A70G] | -0.18
GCUCCUUUGGCGUAAUGGUAACGCGUCUCCCUCCUAAGGAGAAGACUGCGGGUUCGAGUCCCGUAUGGAGUG [U2C G6U C66U A70G C71U] | -0.0593
GUUCCGUUGGCGUAAUGGUAACGCGUCUCCCUCCUAAGGAGACGACUGCGGGUUCGAGUCCCGUACGGGUCG [A43C A69G A70U] | -0.0328
AGUCCAUUGGCGUAAUGGUAACGCGUCUCCCUCCUAAGGAGACGAUUGCGGGUUCGAGUCCCGUACGGAUCG [G1A U2G G6A A43C C46U A70U] | -0.165
GGUCCUUUGGCGUAAUGGUAACGCGUUUCCCUCCUAAGGAGACGAUUGCGGGUUCGAGUCCCGUAUGGAACG [U2G G6U C27U A43C C46U C66U] | -0.262

Variant | yeast fitness (ln)
GUUCCGUUGGCGUAAUGGUAACGCGUCUCCCUCCUAAGGAGACGAUUGCGGGUUCGAGUCCCGUAUGGGUUG [A43C C46U C66U A69G A70U C71U] | -0.356
GUUCCUUUGGCGUAAUGGUAACGCGUUUCCCUCCUAAGGAGACGAUUGCGGGUUCGAGUCCCGUACGGGUCG [G6U C27U A43C C46U A69G A70U] | -0.245
AUUCCGUUGGCGUAAUGGUAACGCGUUUCCCUCCUAAGGAGACGAUUGCGGGUUCGAGUCCCGUAAGGGGUG [G1A C27U A43C C46U C66A A69G A70G C71U] | -0.305
AGUCCUUUGGCGUAAUGGUAACGCGUCUCCCUCCUAAGGAGAAGAUUGCGGGUUCGAGUCCCGUAUGGGUCG [G1A U2G G6U C46U C66U A69G A70U] | -0.288
GGUCCAUUGGCGUAAUGGUAACGCGUUUCCCUCCUAAGGAGACGAUUGCGGGUUCGAGUCCCGUACGGGUCG [U2G G6A C27U A43C C46U A69G A70U] | -0.159
GUUCCGUUGGCGUAAUGGUAACGCGUCUCCCUCCUAAGGAGACGACUGCGGGUUCGAGUCCCGUAUGGAUCG [A43C C66U A70U] | -0.105
GCUCCUUUGGCGUAAUGGUAACGCGUUUCCCUCCUAAGGAGACGACUGCGGGUUCGAGUCCCGUAAGGAGUG [U2C G6U C27U A43C C66A A70G C71U] | -0.0868
GCUCCAUUGGCGUAAUGGUAACGCGUUUCCCUCCUAAGGAGACGAUUGCGGGUUCGAGUCCCGUACGGAGUG [U2C G6A C27U A43C C46U A70G C71U] | -0.0979
AGUCCUUUGGCGUAAUGGUAACGCGUUUCCCUCCUAAGGAGAAGACUGCGGGUUCGAGUCCCGUACGGAACG [G1A U2G G6U C27U] | -0.148
AGUCCUUUGGCGUAAUGGUAACGCGUUUCCCUCCUAAGGAGAAGACUGCGGGUUCGAGUCCCGUAAGGAUUG [G1A U2G G6U C27U C66A A70U C71U] | -0.168
GGUCCAUUGGCGUAAUGGUAACGCGUUUCCCUCCUAAGGAGAAGACUGCGGGUUCGAGUCCCGUAUGGGGCG [U2G G6A C27U C66U A69G A70G] | -0.243
GUUCCGUUGGCGUAAUGGUAACGCGUCUCCCUCCUAAGGAGAAGAUUGCGGGUUCGAGUCCCGUACGGAAUG [C46U C71U] | -0.00784
GUUCCUUUGGCGUAAUGGUAACGCGUUUCCCUCCUAAGGAGAAGAUUGCGGGUUCGAGUCCCGUACGGAUUG [G6U C27U C46U A70U C71U] | -0.214
AGUCCUUUGGCGUAAUGGUAACGCGUUUCCCUCCUAAGGAGAAGACUGCGGGUUCGAGUCCCGUAUGGGUCG [G1A U2G G6U C27U C66U A69G A70U] | -0.307
AUUCCUUUGGCGUAAUGGUAACGCGUUUCCCUCCUAAGGAGACGAUUGCGGGUUCGAGUCCCGUACGGGGUG [G1A G6U C27U A43C C46U A69G A70G C71U] | -0.414
GUUCCAUUGGCGUAAUGGUAACGCGUCUCCCUCCUAAGGAGAAGAUUGCGGGUUCGAGUCCCGUAUGGAGCG [G6A C46U C66U A70G] | -0.0166
GUUCCAUUGGCGUAAUGGUAACGCGUCUCCCUCCUAAGGAGAAGACUGCGGGUUCGAGUCCCGUAAGGGGUG [G6A C66A A69G A70G C71U] | -0.163
GGUCCUUUGGCGUAAUGGUAACGCGUUUCCCUCCUAAGGAGAAGAUUGCGGGUUCGAGUCCCGUACGGGACG [U2G G6U C27U C46U A69G] | -0.255
GGUCCUUUGGCGUAAUGGUAACGCGUUUCCCUCCUAAGGAGACGAUUGCGGGUUCGAGUCCCGUAUGGGAUG [U2G G6U C27U A43C C46U C66U A69G C71U] | -0.375
